The target of test [1] is T1, 5-hydroxytryptamine receptor 1A (Homo sapiens) (UniProt P08908).
T1 sequence (whole entry): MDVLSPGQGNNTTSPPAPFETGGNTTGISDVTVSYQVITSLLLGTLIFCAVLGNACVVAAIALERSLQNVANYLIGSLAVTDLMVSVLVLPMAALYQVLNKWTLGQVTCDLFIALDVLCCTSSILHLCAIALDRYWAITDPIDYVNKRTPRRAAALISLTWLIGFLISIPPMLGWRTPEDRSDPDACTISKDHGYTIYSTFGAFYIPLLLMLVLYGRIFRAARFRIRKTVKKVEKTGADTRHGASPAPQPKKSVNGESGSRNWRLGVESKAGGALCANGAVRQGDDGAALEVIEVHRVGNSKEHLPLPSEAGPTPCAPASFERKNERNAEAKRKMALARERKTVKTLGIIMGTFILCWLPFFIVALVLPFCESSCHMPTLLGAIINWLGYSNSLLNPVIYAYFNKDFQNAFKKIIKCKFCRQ
Kind of test: Percent decrease in 5-hydroxytryptamine 1A receptor binding using 8-OH-DPAT. On the set-up: concentration or dose not given beside the values. A digest of the protocol:
(§1)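 Preliminary screen of receptors isolated from rat or pig tissues, run with minor changes to standard procedures. Each compound was tested at a single fixed concentration for each receptor. The read-out was the percent decrease in binding of the named radioligand.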

Test [2] concerns the target T2, Glutamate receptor ionotropic AMPA (Homo sapiens) (UniProt P48058+P42263+P42262+P42261). Briefly: Percent decrease of Quisqualate receptor binding using AMPA. The format is protein-complex assay. On the set-up: scale not given: the % may be the effect or the level left. A digest of the protocol: as §1
For test [3], the target named is Sodium-dependent serotonin transporter (Homo sapiens) (UniProt P31645). Briefly: % Decrease of 5-HT carrier-receptor -bound radioactivity using paroxetine as a radioligand. On the set-up: concentration or dose not given beside the values. A digest of the protocol:
as §1

Test [4] concerns the target D(2) dopamine receptor (Rattus norvegicus) (UniProt P61169). Kind of test: Percent decrease in Dopamine receptor D2 binding using spiperone. On the set-up: scale not given: the % may be the effect or the level left. The essentials: as §1
The target of test [5] is GABA-A receptor; anion channel (Homo sapiens) (UniProt P14867+P47870+P18507+P28472+P48169+Q99928+Q9UN88+P34903+O00591+O14764+Q8N1C3+P18505+P78334+P47869+P31644+Q16445). Briefly: Displacement of muscimol from GABA-A receptor. It counts as protein-complex assay. A digest of the protocol: as §1
For test [6], the target named is Neuronal acetylcholine receptor (Rattus norvegicus) (UniProt P04757+P09483+P12389+P12390+P12392+P43144+Q9JLB5+P12391+P43143+P20420+Q05941). Briefly: % Decrease of Nicotinic acetylcholine receptor-bound radioactivity using cytisine as a radioligand. The format is protein-complex assay. On the set-up: scale not given: the % may be the effect or the level left. The essentials:
as §1

The target of test [7] is Adrenergic receptor alpha-1 (Homo sapiens) (UniProt P35348+P25100+P35368). Kind of test: Percent decrease in Alpha-1 adrenergic receptor binding using prazosin. The format is protein assay. The essentials:
as §1

Test [8] addresses Serotonin 2 (5-HT2) receptor (Rattus norvegicus, UniProt P30994+P08909+P14842). Briefly: Binding affinity against 5-hydroxytryptamine 2 receptor in rat striatum using [3H]-RP62203. The format is tissue-based.
The target in test [9] is D(1A) dopamine receptor (Rattus norvegicus) (UniProt P18901). Briefly: Percent decrease of Dopamine receptor D1 binding using SCH-23390. On the set-up: scale not given: the % may be the effect or the level left.
Test [10] has as its target T2, Glutamate receptor ionotropic AMPA (Homo sapiens). Kind of test: Percent decrease in Quisqualate receptor binding using AMPA. On the set-up: scale not given: the % may be the effect or the level left. It counts as protein-complex assay. A digest of the protocol:
as §1

The target in test [11] is T3, Adenosine receptor A1 (Homo sapiens) (UniProt P30542).
T3 sequence (whole entry): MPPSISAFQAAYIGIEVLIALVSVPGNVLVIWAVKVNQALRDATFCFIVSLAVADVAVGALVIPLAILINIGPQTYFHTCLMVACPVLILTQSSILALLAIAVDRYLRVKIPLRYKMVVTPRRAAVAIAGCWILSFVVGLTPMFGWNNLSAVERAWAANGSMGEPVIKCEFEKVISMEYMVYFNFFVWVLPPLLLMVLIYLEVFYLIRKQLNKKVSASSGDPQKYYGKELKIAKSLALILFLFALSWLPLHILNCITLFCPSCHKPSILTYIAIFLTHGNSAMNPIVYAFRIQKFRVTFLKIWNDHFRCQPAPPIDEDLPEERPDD
Kind of test: Percent decrease in Adenosine A1 receptor binding using CPDPX. On the set-up: scale not given: the % may be the effect or the level left.

Another test concerns the target D(1A) dopamine receptor (Rattus norvegicus, UniProt P18901). Kind of test: Binding affinity against Dopamine receptor D1 of rat striatal receptor using [3H]SCH-23390. A digest of the protocol:
(§2)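 Rat striatal receptor preparations were used, with [3H]SCH23390 for D1, [3H]spiperone for D2 and [3H]RP62203 for 5-HT2. Ki ([…]) was derived from competitive displacement of the radioligand, with n = 3–7.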

Another test addresses D(2) dopamine receptor (Rattus norvegicus, UniProt P61169). Briefly: Binding affinity against Dopamine receptor D2 of rat striatal mambranes using [3H]spiperone. A digest of the protocol: as §2

Chain of Sodium-dependent serotonin transporter (Homo sapiens) (P31645 whole entry, looked up): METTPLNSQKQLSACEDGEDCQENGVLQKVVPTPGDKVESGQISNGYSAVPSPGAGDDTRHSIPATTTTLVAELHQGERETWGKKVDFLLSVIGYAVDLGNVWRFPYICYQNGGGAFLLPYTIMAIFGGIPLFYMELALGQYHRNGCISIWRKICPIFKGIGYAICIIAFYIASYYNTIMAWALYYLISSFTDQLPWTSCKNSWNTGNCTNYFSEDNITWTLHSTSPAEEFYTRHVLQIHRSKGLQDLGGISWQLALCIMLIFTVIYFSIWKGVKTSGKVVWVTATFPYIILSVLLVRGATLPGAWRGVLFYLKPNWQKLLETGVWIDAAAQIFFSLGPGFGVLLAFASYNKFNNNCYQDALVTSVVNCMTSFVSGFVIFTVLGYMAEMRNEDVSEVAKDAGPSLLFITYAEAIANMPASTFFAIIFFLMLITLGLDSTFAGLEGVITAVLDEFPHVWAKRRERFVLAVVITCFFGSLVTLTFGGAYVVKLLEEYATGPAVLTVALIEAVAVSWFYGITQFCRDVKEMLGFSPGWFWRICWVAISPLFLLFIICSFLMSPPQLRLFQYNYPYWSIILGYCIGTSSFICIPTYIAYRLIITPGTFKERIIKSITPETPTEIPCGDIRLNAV
Chain of D(2) dopamine receptor (Rattus norvegicus) (P61169 whole entry): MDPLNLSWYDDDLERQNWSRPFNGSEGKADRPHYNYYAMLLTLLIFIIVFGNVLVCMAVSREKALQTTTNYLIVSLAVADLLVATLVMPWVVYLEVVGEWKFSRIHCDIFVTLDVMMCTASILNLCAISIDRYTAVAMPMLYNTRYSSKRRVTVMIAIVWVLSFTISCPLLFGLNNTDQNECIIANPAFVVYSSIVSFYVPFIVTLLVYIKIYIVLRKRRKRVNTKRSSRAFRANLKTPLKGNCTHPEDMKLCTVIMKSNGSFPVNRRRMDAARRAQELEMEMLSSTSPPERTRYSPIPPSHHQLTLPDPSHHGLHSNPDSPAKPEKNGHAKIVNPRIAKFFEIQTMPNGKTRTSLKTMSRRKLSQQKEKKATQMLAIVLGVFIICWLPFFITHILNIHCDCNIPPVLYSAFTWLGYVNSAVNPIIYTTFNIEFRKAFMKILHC
Chain of D(1A) dopamine receptor (P18901 whole entry): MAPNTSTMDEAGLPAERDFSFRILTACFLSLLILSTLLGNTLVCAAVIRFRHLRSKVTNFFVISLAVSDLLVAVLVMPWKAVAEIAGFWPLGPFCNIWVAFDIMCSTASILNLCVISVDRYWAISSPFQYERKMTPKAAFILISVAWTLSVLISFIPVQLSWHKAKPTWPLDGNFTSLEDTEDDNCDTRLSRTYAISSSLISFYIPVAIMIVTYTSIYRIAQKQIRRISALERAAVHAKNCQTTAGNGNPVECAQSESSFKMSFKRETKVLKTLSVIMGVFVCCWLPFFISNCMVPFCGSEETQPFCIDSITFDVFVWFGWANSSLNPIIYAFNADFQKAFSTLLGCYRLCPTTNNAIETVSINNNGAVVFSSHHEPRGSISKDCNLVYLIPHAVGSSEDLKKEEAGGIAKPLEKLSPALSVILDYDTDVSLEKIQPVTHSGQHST
Chain of D(1A) dopamine receptor (Rattus norvegicus) (P18901 whole entry, looked up): as the sequence (P18901 whole entry) above
Chain of D(2) dopamine receptor (P61169 whole entry): as the sequence (P61169 whole entry) above

In the case of `c1ccc2c3c([nH]c2c1)C1c2[nH]c4ccccc4c2CCN1CC3`, the Activity was -25% in test [1]; -1% in test [2]; -45% in [3]; -51% in test [4]; 5% in test [5]; 1% in [6]. Further, the Decrease in [7] was -88%.

Usually Ki stands for the dissociation constant of the complex between target and ligand, obtained from inhibition or displacement. Consider `CN1CCc2ccccc2Cc2[nH]c3ccccc3c2CC1`, for which the Activity is -72% in [1]; -8% in test [3]; -99% in [9]; -9% in [5]; -3% in test [10]; -3% in [6]. Moreover, in test [11], the Activity was found to be 5%. The values for the Ki (in test [8]; on D(1A) dopamine receptor; on D(2) dopamine receptor) were 20 nM, 0.08 nM and 6 nM, respectively. Further, the Decrease in test [7] is -97%.

On to `COc1cc2c(cc1OC)C1c3[nH]c4ccccc4c3CCN1CC2` (configuration not stated), for which the Activity in test [1] is -21%; in [2], -1%; in test [3] it was -8%; in test [4] it was -11%; in test [5], -26%; in test [6], -4%. Further, the Decrease in [7] is -94%.

On to `c1ccc2c(c1)CCN1CCc3c([nH]c4ccccc34)C21` (configuration not stated), for which the Activity was -12% in test [1]; 3% in test [2]; -32% in test [3]; -19% in test [4]; -17% in test [5]; 0% in test [6]. In addition, the Decrease in test [7] was -82%.

For the origin of these results see ChEMBL document CHEMBL1133101, “7-Methyl-6,7,8,9,14,15-hexahydro-5H-benz[d]indolo[2,3-g]azecine: a new heterocyclic system and a new lead compound for dopamine receptor antagonists” (J Med Chem, 2000).
